Source: PubChem BioAssay
Rows were chosen to be rich in hits. Some 1.7% of all compounds tested hit in one or more screens of this group.
PglD DTNB: inhibitors of Campylobacter jejuni PglD acetyltransferase; purified PglD enzyme, DTNB colorimetric CoA detection; inhibition, % at 12.5 µM; 0.098% of 360,000 active; AID 602405; in the data active = inhibition above about 16%, passing the limit was not always enough
SKKanGAS inh: SKKanGAS growth inhibition; S. pyogenes SKKanGAS, kanamycin growth, BacTiter-Glo, 6 h; inhibition, % at 7.5 µM; 1.3% of 300,000 active;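 active = mean replicate score, as percent of positive control median, at least 50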;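 also: strain carries kanamycin resistance gene driven by streptokinase promoter and grows in 40 µg/ml kanamycin; loss of luminescence reflects streptokinase promoter inhibition or plain growth inhibition; 0% = median of DMSO wells and 100% = positive control at its reference dose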
CSC inhib: cancer stem cell inhibition. 1.1% of 300,000 active. cancer stem cell-like cells viability, luminescence. AID 2717. inhibition, % at 7.5 µM; in the data active = inhibition above about 75%; tested in HMLE shEcad cells
Rtt109 Vps75: C. albicans Rtt109 histone acetyltransferase inhibition. Q5AAJ8. purified Rtt109/Vps75, ThioGlo CoA-SH fluorescence, 4 h. inhibition, % at 34.9 µM. 0.16% of 330,000 active. AID 540336;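 active = inhibition of at least 50% in every replicate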
Target sequence (Q5AAJ8 whole entry, looked up): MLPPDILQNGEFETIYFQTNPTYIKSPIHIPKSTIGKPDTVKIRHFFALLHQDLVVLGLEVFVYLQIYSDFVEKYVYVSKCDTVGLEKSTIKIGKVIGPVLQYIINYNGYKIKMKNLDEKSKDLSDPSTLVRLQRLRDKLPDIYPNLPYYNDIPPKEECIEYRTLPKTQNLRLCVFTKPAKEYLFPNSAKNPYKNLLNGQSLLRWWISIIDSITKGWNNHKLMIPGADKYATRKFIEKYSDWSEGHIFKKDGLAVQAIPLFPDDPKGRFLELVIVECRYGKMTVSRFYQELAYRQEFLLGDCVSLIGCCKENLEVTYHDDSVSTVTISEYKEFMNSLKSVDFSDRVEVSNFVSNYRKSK
FN deposition inh: fibronectin deposition inhibition; AH1F fibroblasts, Alexa488-fibronectin deposition fluorescence, overnight; inhibition, % at 12.6 µM; 0.086% of 350,000 active; AID 743247;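 active = mean inhibition across replicates of 30% or more, regardless of how many single replicates reach that level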;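 also: positive control wells lacked labelled fibronectin entirely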
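Material: AH1F fibroblasts assembling fluorescent fibronectin matrix; amount: 10000 AH1F cells/well; medium: DMEM, 2% serum; reagent: Alexa488-fibronectin, 24 nM final in well; dosing: single compound dose, delivered by pin transfer; incubation: 1 h adhesion, overnight exposure; detection: fluorescence after three HBSS washes, excitation 485 nm, emission 525 nm; measure: fibronectin deposition inhibition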
PfHsp90 yeast 2: growth inhibition of yeast expressing Plasmodium Hsp90. inhibition, % at 9.4 µM. S. cerevisiae expressing PfHsp90, BacTiter-Glo ATP, 48 h; yeast lacking PDR1 and PDR3 efflux regulators. 0.32% of 310,000 active;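 active = every replicate shows inhibition above about 80%, whatever the replicate mean, limit read from the data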;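 also: 0% = DMSO neutral controls and 100% = 20 µM radicicol positive controls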
* hit, by the source's call; ? = inconclusive; · = no result shown.

SMILES | PglD DTNB | SKKanGAS inh | CSC inhib | Rtt109 Vps75 | FN deposition inh | PfHsp90 yeast 2
O=C(COc1ccc(/C=N/NC(=O)c2cc3ccccc3o2)cc1Br)Nc1ccccc1 | -3 | 9 | 99* | -12 | · | -11
CCCCCCCCCCCCCCCC(O)C[N+](C)(C)CCO (centres undefined) | · | · | · | 16 | 4 | 111*
O=C(Oc1c(Cl)cc(Cl)c2cccnc12)c1cccc([N+](=O)[O-])c1 | · | 88* | 177* | 1 | · | 107*
CCC(C(=O)Nc1cc(Cl)ccc1OC)c1ccccc1 (centres undefined) | · | 0 | -1 | 6 | 0 | -13
CNC[C@@H]1OCCCC[C@@H](C)Oc2ccc(NC(=O)NC(C)C)cc2C(=O)N([C@@H](C)CO)C[C@H]1C | -1 | · | · | · | -3 | ·
CC(=O)Nc1ccc2c(c1)C(=O)N(C)[C@H]1CC[C@H](CC(=O)NCC3CCCCC3)O[C@@H]1CO2 | 4 | · | · | · | 6 | ·
O=C(NNC(=S)Nc1ccc(Cl)c(Cl)c1)c1ccccn1 | · | 102* | 109* | 1 | 5 | -53
CCC1CCCCN1S(=O)(=O)c1ccc(S(=O)(=O)N(Cc2ccccn2)CC2CCCO2)cc1 (centres undefined) | · | -6 | 79* | 5 | 12 | -3
CCNC(=O)C1CC(=O)N(Cc2ccc(F)cc2)C(=Nc2ccc(OC)cc2)S1 (centres undefined) | · | -9 | -15 | -2 | · | ·
Cc1ccc(S(=O)(=O)N[C@H]2CC[C@@H](CCNC(=O)C3CCCCC3)O[C@@H]2CO)cc1 | -2 | · | · | · | · | ·
O=C(Nc1ccccc1F)N1CCCCN2[C@H](C1)[C@H](c1ccc(C3=CCCCC3)cc1)[C@@H]2CO | 10 | · | · | · | · | ·
O=C(C#Cc1ccccc1)c1ccccc1 | -4 | · | · | · | 20 | ·
CCOC(=O)C1CCN(c2nc(N)c3c(N)nc(SCC(=O)O)cc3c2C#N)CC1 | -3 | 8 | · | 68* | -7 | -19
Cc1ccc(S(=O)(=O)/N=C2\C=C(Nc3cccc(C(=O)O)c3)C(=O)c3ccccc32)c(C)c1 | 1 | 69* | 65 | 0 | 0 | -13
C[C@H]1CCCCO[C@@H](CN(C)S(=O)(=O)c2ccccc2)[C@@H](C)CN([C@@H](C)CO)C(=O)c2cc(NC(=O)Nc3ccc(C(F)(F)F)cc3)ccc2O1 | 0 | · | · | · | 4 | ·
Cc1cccc(S(=O)(=O)N2CC[C@@H]3[C@@H](CO)N(C)c4ccc(-c5ccc(C#N)cc5)cc4[C@@H]32)c1 | -3 | · | · | · | 13 | ·
CC(/C=C/C=C/c1ccccc1)=N/NC(=O)c1ccc2c(c1)OCCO2 | -2 | 61* | 12 | -1 | -1 | -11
Cn1c(=O)c(C(=O)NNC(=O)c2ccccc2F)c(O)c2ccccc21 | -1 | 61* | · | 6 | -4 | 13
COc1ccc(C(=O)/C=C/c2cccc(OCc3ccccc3)c2)cc1CSCC(=O)O | -2 | 38 | 13 | 39 | -6 | -7
CC1(C)C=Cc2cc3ccc(=O)oc3cc2O1 | 5 | 3 | -11 | 0 | · | -1
CC(=O)Nc1ccc(C2C(=O)c3ccccc3C2=O)cc1 | 0 | 51* | -1 | 2 | 10 | -16
C[C@@H]1CCCCO[C@H](CN(C)C(=O)NC2CCCCC2)[C@@H](C)CN([C@@H](C)CO)C(=O)c2cc(NC(=O)Cc3ccccc3)ccc2O1 | -2 | · | · | · | · | ·
CCCCS(=O)(=O)/C=C\C=C/S(=O)(=O)CCCC | · | -3 | 111* | 149* | · | 17
O=C(OCn1ncc(Cl)c(Cl)c1=O)c1cccc(C(F)(F)F)c1 | 3 | 5 | 23 | 6 | · | 99*
CC(C)CCNc1nc(-c2ccco2)c2c(c1C#N)CCCC2 | 13 | 41 | 80* | -21 | · | 6
SMILES | PglD DTNB | SKKanGAS inh | CSC inhib | Rtt109 Vps75 | FN deposition inh | PfHsp90 yeast 2
COc1cccc(Nc2nc(-c3cccs3)nc3ccccc23)c1 | 6 | 3 | 89* | · | -4 | -16
CO[C@@H]1CN(C)C(=O)c2ccc(NC(C)=O)cc2OC[C@H](C)N(C(=O)c2ccccc2)C[C@@H]1C | · | · | · | · | 4 | ·
C/C(=N\NC(=O)c1ccccc1O)C1C(=O)c2ccccc2C1=O | 0 | 52* | 48 | ? | -10 | 36
Cc1noc(C)c1NC(=O)Nc1cccc2c1O[C@H](CN(C)C(=O)Nc1ccc(C(F)(F)F)cc1)[C@H](C)CN([C@H](C)CO)C2=O | -3 | · | · | · | -3 | ·
Cc1occc1C(=O)N/N=C/c1ccc(-c2ccccc2)cc1 | 4 | 55* | -5 | -13 | -2 | -113
COc1ccc2c(c1)C(=O)N1[C@H]3c4cc(OC)ccc4OC[C@@H]3[C@H](c3ccccc3)[C@]1(C)C(=O)N2 | 5 | · | 0 | 7 | 13 | -36
CNC[C@H]1Oc2ccc(NC(=O)Nc3cccc4ccccc34)cc2CC(=O)N([C@@H](C)CO)C[C@H]1C | · | · | · | · | -5 | ·
COc1ccc(Cl)cc1/C=C/c1ccc2cccc(O)c2n1 | · | 89* | 58 | 2 | 8 | -22
CCCCOc1ccc(C(=O)C(CN2CCOCC2)c2ccccc2)cc1 (centres undefined) | 3 | 2 | 111* | 0 | · | -14
CCCCC(=O)NC(c1ccc(C(C)C)cc1)c1ccc2cccnc2c1O (centres undefined) | -5 | 88* | · | -1 | 7 | 90*
COCCNC(=O)C[C@@H]1C[C@H]2c3cc(NC(=O)CC4CC4)ccc3O[C@H]2[C@H](CO)O1 | 1 | · | · | · | -3 | ·
CCCCNc1c(-c2cccc(-c3ccc(OC)cc3)c2)nc2cc(C)ccn12 | -1 | · | · | -3 | -4 | -8
Cc1ccc(C(=O)NC(=S)NNC(=O)c2ccccc2[N+](=O)[O-])cc1 | -9 | · | -8 | 4 | · | -31
CCC(=O)N(C)C[C@@H]1Oc2ncc(-c3ccccc3C)cc2C(=O)N([C@@H](C)CO)C[C@@H]1C | -4 | · | · | · | -14 | ·
CC(=O)Nc1ccc2c(c1)CC(=O)N(C)C[C@@H](C)[C@@H](CN(C)C)O2 | · | · | · | · | -13 | ·
CCS(=O)(=O)Nc1ccc2c(c1)C(=O)N(C)C[C@@H](OC)[C@@H](C)CN(C(=O)CN(C)C)[C@@H](C)CO2 | 2 | · | · | · | 5 | ·
O=C(Nc1ccc(F)cc1)N1C[C@H]2[C@@H](c3ccccc31)[C@H](CO)N2C(=O)Cc1cccnc1 | -2 | · | · | · | · | ·
Cc1c(C(=O)NNC(=O)c2ccccc2O)oc2ccc(Br)cc12 | -6 | 108* | 27 | -5 | · | -23
Cc1noc(C)c1NC(=O)Nc1ccc2c(c1)C(=O)N([C@H](C)CO)C[C@H](C)[C@@H](CN(C)CC1CC1)OCCCC[C@H](C)O2 | 3 | · | · | · | · | ·
COC(=O)c1c(NC(=O)c2ccccc2)sc(C(=O)c2ccccc2)c1C | -2 | 73* | -11 | -3 | · | -12
Clc1ccc(C(c2ccccc2Cl)C(Cl)Cl)cc1 (centres undefined) | 1 | · | 98* | 7 | -3 | 10
CC(C)c1cn(CC[C@@H]2CC[C@@H](NS(=O)(=O)c3ccc(F)cc3)[C@@H](CO)O2)nn1 | -3 | · | · | · | -25 | ·
